Assay outcomes deposited in PubChem by Sanford-Burnham Center for Chemical Genomics.
bIAP activator – intestinal alkaline phosphatase (bovine) activation. AID 1016. activation factor at 20 µM. purified bovine IAP, CDP-star luminescence, 30 min; stronger effect = higher value; fold of DMSO-control signal, blank-subtracted. 200,000 tested, 0.17% active;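 active means activation factor of 2 or more at 20 µM, a signal rise over negative controls twice the positive control's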
mIAP act – mouse IAP activation; muIAP, CDP-Star luminescence, 30 min; stronger effect = higher value; 1 = vehicle-only enzyme signal, 0 = enzyme-free wells; activation factor at 10 µM; 330,000 tested, 0.24% active;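 active means activation factor of at least 2 at 20 µM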
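System: Mouse IAP enzyme | Also added: CDP-Star substrate | Dosing: Compounds dispensed in DMSO | Schedule: 30 min enzyme-substrate-compound incubation at room temperature | Technique: Chemiluminescence readout | Control set: DMSO-only wells and no-enzyme negative control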
hIAP activ – increases human intestinal alkaline phosphatase activity; P09923; purified human IAP, CDP-Star luminescence, 30 min; stronger effect = higher value; 1 = vehicle-only enzyme, 0 = enzyme-free background; activation factor at 10 µM; 330,000 tested, 0.16% active;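 active means activation factor of the enzyme at least 2-fold when tested at 20 µM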
Target sequence (P09923 whole entry, looked up): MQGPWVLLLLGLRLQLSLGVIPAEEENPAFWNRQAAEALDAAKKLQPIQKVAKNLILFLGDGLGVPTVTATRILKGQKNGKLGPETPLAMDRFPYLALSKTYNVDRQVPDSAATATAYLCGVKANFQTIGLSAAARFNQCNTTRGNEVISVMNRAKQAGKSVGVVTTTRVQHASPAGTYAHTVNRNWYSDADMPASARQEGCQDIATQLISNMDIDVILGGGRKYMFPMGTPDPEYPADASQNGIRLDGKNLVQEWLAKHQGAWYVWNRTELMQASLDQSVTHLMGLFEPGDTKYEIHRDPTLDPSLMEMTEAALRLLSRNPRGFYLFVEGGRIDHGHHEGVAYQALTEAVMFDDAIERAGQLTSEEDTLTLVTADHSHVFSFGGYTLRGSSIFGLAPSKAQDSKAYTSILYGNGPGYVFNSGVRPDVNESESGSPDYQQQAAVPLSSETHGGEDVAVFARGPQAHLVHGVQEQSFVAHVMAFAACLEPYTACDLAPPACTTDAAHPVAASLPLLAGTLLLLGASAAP
hIAP block – blocks human intestinal alkaline phosphatase; P09923; purified IAP, CDP-Star luminescence, 30 min; inhibition, % at 10 µM; 330,000 tested, 0.12% active;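 active means inhibition reaching a set limit with compound at 10 µM in the primary screen, cut at about 35% in these data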
mIAP inh – mouse IAP inhibition; purified mouse IAP, CDP-Star luminescence, 30 min; inhibition, % at 10 µM; 330,000 tested, 0.2% active; AID 2806;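 active means inhibition of at least 40% at 10 µM in the primary screen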
bIAP inh – intestinal alkaline phosphatase (bovine) inhibition; purified bovine IAP, CDP-star luminescence, 30 min; inhibition, % at 20 µM; 190,000 tested, under 10 active; AID 1019;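 active means over 50% inhibition of intestinal alkaline phosphatase at 20 µM in the single-dose screen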
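Assay system – bovine IAP enzyme · Quantity – bovine IAP at 1/65,000,000 final dilution · Detection – CDP-star luminescence signal · Times – 30 min reaction at room temperature · Also added – CDP-star substrate at 30 µM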
hIAP act conf – human IAP activation confirmation; shares compounds with hIAP activ; purified IAP, CDP-Star luminescence, 30 min; stronger effect = lower value; activation (%Activity, negative = activation), % at 8.3 µM; 880 tested, 10% active; AID 434926;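 active means at least twofold enzyme activation in any of six single-dose repeats, which the averaged readout prints as negative percent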
Hits are given with their value; . = inactive; / = no result shown; + = active, no number. A selection: hits, their analogues and other compounds. The true share with any hit is near 0.77%.

SMILES	bIAP activator	mIAP act	hIAP activ	hIAP block	mIAP inh	bIAP inh	hIAP act conf
Cc1cc(C)cc(CC(Cc2nc3ccccc3[nH]2)c2nc3ccccc3[nH]2)c1 (stereo unspecified)	5.2	.	2.1	.	.	.	-323
CC(NC(=O)Nc1ccccc1)C(c1cccs1)N1CCOCC1 (stereo unspecified)	.	.	.	.	.	.	/
CN(C)c1ccc(NC(=O)Nc2cccc(Cl)c2)cc1	.	.	.	.	.	.	/
CCSc1nnc(NC(=O)c2ccc3ccccc3n2)s1	.	.	2.1	.	.	.	.
CN1CCN(C(=O)c2ccc3c(c2)OCCO3)CC1	.	.	.	37	.	.	.
Cc1cc(OCC(=O)NNC(=O)c2cnccn2)cc(C)c1Cl	/	.	2.1	.	.	/	.
CC(=O)c1n[nH]nc1Nc1nc(C)cc(C)n1	.	.	2.2	.	.	.	.
Nc1nc(NCCCN2CCOCC2)nc(Nc2cccc(F)c2)c1[N+](=O)[O-]	/	.	.	36	.	/	.
Cc1ccc(S(=O)(=O)NCCC(=O)N2CCN(c3ccccc3)CC2)cc1C	/	.	.	.	.	/	/
COc1ccccc1C(=O)NCCC(=O)NC1CCCCCC1	/	.	.	.	.	/	/
O=C(CC1C(=O)NCCN1Cc1cccc(F)c1)NC1CCCCC1 (stereo unspecified)	/	.	.	.	.	/	/
CCOC(=O)N1CCN(CC(=O)Nc2nnc(C(F)(F)F)s2)CC1	/	.	.	.	.	/	/
O=C(N/N=C/c1c(F)cccc1Cl)c1cc(C2CC2)[nH]n1	/	.	2	.	.	/	.
CCCCn1c(N)c(N(CC(C)C)C(=O)c2ccc(C)c(S(=O)(=O)N3CCCCC3)c2)c(=O)[nH]c1=O	/	.	.	.	.	/	/
Cc1nn(C(=O)CCC(=O)NCc2cccc(F)c2)c2ccccc12	/	.	.	39	.	/	.
Cc1ccccc1NC(=S)NCc1ccc(F)cc1	/	.	.	.	.	/	/
COc1cccc(CNc2ccc3[nH]c(=O)[nH]c3c2)c1OCc1ccccc1F	/	.	.	.	.	/	/
CN(Cc1ccccc1)C(=O)c1[nH]cnc1C(=O)Nc1nccs1	/	.	2.5	.	.	/	-141
COc1ccc(-c2cc(=O)c3c(O)cc(O)cc3o2)cc1	/	.	.	.	.	/	/
O=C(N/N=C/c1cccs1)c1cc(-c2ccc(Cl)s2)[nH]n1	/	.	2	.	.	/	.
Cc1ccc(C2=NN(C3=NN=C(N)Cc4ncnn43)C(O)(C(F)(F)F)C2)cc1 (stereo unspecified)	.	.	.	.	.	.	/
NC1=NN=C(N2N=C(c3ccc(Br)cc3)CC2(O)C(F)(F)F)n2ncnc2C1 (stereo unspecified)	.	.	2.6	.	.	.	.
Cc1ccc2ncccc2c1	/	.	.	.	.	/	/
COc1ccc(NC(=O)C2CC(=O)N/C(=N/NC(=O)c3ccc(Cl)cc3)S2)cc1 (stereo unspecified)	/	.	.	.	.	/	/
CS(=O)(=O)Cc1ccc(C(=O)NNC(=O)c2cc(-c3ccccc3)n[nH]2)cc1	/	.	.	.	.	/	/
SMILES	bIAP activator	mIAP act	hIAP activ	hIAP block	mIAP inh	bIAP inh	hIAP act conf
COc1ccc(CNS(=O)(=O)c2cccc(S(=O)(=O)N3CCOCC3)c2)cc1	.	.	.	36	.	.	.
C/C(=N/NC(=O)c1cc(-c2ccc(Br)s2)[nH]n1)c1ccco1	.	.	2.1	.	.	.	.
Cc1cc(OCc2cc(C(=O)N(Cc3nccn3C)C(C)C)no2)cc(C)c1Cl	/	.	.	.	.	/	/
CCOc1ccc(N(C(=O)CNC(=O)c2ccco2)C(C(=O)NC2CCCC2)c2cccnc2)cc1 (stereo unspecified)	/	.	.	.	.	/	/
O=C(CCCc1c[nH]c2ccccc12)Nc1ncccc1O	/	.	.	.	.	/	/
CC(=O)NNC(=S)Nc1cc(S(=O)(=O)N(C)C)ccc1C	.	.	.	.	.	.	/
NNC(=O)c1nc[nH]c1C(=O)Nc1ccccn1	.	.	2	.	.	.	.
CC1CCCC/C1=N/Nc1ccc([N+](=O)[O-])cc1[N+](=O)[O-] (stereo unspecified)	.	.	.	37	.	/	.
S=c1[nH]nc(-c2ccccc2Cl)n1Cc1ccccc1	.	.	.	.	.	.	/
O=C(CN1C(=O)c2ccccc2S1(=O)=O)NCc1cccs1	/	.	.	45	.	/	.
CCOC(=O)c1cnc(SCC(=O)c2ccccc2)nc1N	.	.	.	35	.	.	-436
COc1cccc(CNC(=O)COC(=O)C2CCN(c3ccc(C(F)(F)F)cn3)CC2)c1	/	.	.	.	.	/	/
CS(=O)(=O)N1CCN(C(=O)c2cc(-c3ccncc3)nc3ccc(Cl)cc23)CC1	.	.	2.5	.	.	.	.
CC(=O)c1ccc(OCCCC(=O)NNC(=O)c2ccccn2)cc1	/	.	.	.	.	/	/
Cc1cccc(C)c1NC(=O)CN(C)C(=O)CN1C(=O)NC(C)(C)C1=O	/	.	.	.	.	/	/
Cc1ccc(C(=O)N/C(=C\c2ccco2)C(=O)NCCCn2ccnc2)cc1C	.	.	.	86	.	.	.
CN(C(=O)Cn1cccc1C1=NC(c2ccccc2)CO1)c1ccccc1 (stereo unspecified)	.	.	.	38	.	.	.
COc1ccccc1N(C)S(=O)(=O)c1ccc(Cl)c(C(=O)NNC(=O)c2ccccc2O)c1	/	.	2.3	.	.	/	.
COc1cc(C(=O)NNC(=O)c2cc(-c3ccccc3)n[nH]2)cc(OC)c1C	/	.	2.5	.	.	/	.
COC(=O)c1ccc(NC(=S)N2CCN(CCO)CC2)cc1	/	.	.	.	.	/	/
O=C(c1ccccc1)N1CCN(C(=O)c2ccc3c(c2)OCCO3)CC1	.	.	.	.	.	.	/
CC(C)=CCc1c(O)ccc2c1OC(c1ccc(O)c(O)c1)CC2=O (stereo unspecified)	.	.	.	68	.	.	.
Cn1cc(CNCc2cnc3ccccn23)c(-c2ccc(Oc3ccccc3)cc2)n1	.	.	2.7	.	.	.	.
C[C@H](CO)N1C[C@H](C)[C@@H](CN(C)S(C)(=O)=O)Oc2ccc(NC(=O)Nc3ccc4c(c3)OCO4)cc2C1=O	/	.	.	.	.	/	/
C#CCN(Cc1ccccc1)S(=O)(=O)C=C	/	.	.	.	.	/	/
SMILES	bIAP activator	mIAP act	hIAP activ	hIAP block	mIAP inh	bIAP inh	hIAP act conf
Cc1cc(C)cc(C(=O)Nc2ccc(N3CCCC3)cc2)c1	.	.	.	.	.	.	/
CCCNC(=O)CCn1cc(-c2ccc(OC)cc2)nc1-c1ccncc1	/	.	.	.	.	/	/
COC(=O)c1ccc(C(=O)OC)c(NC(=O)Nc2ccc3c(c2)OCO3)c1	.	.	2.2	.	.	.	+
O=c1cc(-c2ccc(O)c(O)c2)oc2cc(O)cc(O)c12	/	.	.	58	.	/	.
COc1ccc(C(=O)NCC(=O)NCC(c2ccco2)N(C)C)cc1OC (stereo unspecified)	.	.	.	44	.	.	.
CN(C(=O)c1ccncc1)c1ccccc1	/	.	.	.	.	/	/
C=CCn1c(O)c(N=Nc2ccccc2O)c2ccccc21	/	.	2.2	.	.	/	.
